Measured values taken from ChEMBL document CHEMBL1128434, “Gonadotropin-releasing hormone antagonists: novel members of the azaline B family” (1995).
Values belong to the compound of their own block, whether it stands above or below them.

How the values were obtained:
Rattus norvegicus [1] = species: Rattus norvegicus; experiment: Effect in the anti ovulatory assay (AOA) in rats expressed as no. of rats ovulating/No of rats treated at 2.0 mg; 1/10; format: functional
[2] = molecular target: T1, Gonadotropin-releasing hormone receptor (Rattus norvegicus) (UniProt P30969); experiment: Duration of action, measured using castrated male rat assay to inhibit luteinizing hormone release.; fully active at 24 hr but not at 48 hr; format: functional
T1 sequence (whole entry): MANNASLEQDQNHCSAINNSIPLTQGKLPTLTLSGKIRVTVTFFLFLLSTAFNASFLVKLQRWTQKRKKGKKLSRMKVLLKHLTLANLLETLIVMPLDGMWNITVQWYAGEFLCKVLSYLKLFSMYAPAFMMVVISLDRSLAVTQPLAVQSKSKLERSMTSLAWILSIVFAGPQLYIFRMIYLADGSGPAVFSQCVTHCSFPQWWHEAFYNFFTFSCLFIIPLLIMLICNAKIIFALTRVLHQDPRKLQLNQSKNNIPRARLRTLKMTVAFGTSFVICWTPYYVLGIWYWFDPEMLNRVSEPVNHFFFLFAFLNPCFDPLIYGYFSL

[3] = molecular target: T1, Gonadotropin-releasing hormone receptor (Rattus norvegicus); experiment: In vitro potency to inhibit GnRH-mediated LH secretion by cultured pituitary cells relative to [Ac-delta-Pro1,DFpa2,DTrp36]GnRH.; format: functional, cell-based; conditions: Pituitary gland cell
Outline: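 Dispersed rat pituitary cells in culture; antagonist inhibition of GnRH-stimulated LH secretion. Potency expressed relative to standard antagonist [Ac-Δ3Pro1,D4FPhe2,DTrp3,6]GnRH taken as 1.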

[4] = molecular target: T1, Gonadotropin-releasing hormone receptor (Rattus norvegicus); experiment: Effect in the anti ovulatory assay (AOA) in rats expressed as no. of rats ovulating/No of rats treated at 2.5 mg; 0/8; format: functional
[5] = molecular target: T1, Gonadotropin-releasing hormone receptor (Rattus norvegicus); experiment: Duration of action measured using castrated male rat assay to inhibit luteinizing hormone release.; fully active at 72 hr; format: functional
Rattus norvegicus [6] = species: Rattus norvegicus; experiment: Effect in the anti ovulatory assay (AOA) in rats expressed as no. of rats ovulating/No of rats treated at 1.0 mg; 7/14; format: functional
Rattus norvegicus [7] = species: Rattus norvegicus; experiment: Effect in the anti ovulatory assay (AOA) in rats expressed as no. of rats ovulating/No of rats treated at 1.0 mg; 1/10; format: functional
Rattus norvegicus [8] = species: Rattus norvegicus; experiment: Effect in the anti ovulatory assay (AOA) in rats expressed as no. of rats ovulating/No of rats treated at 25 mg; 0/3; format: functional
Rattus norvegicus [9] = species: Rattus norvegicus; experiment: Effect in the anti ovulatory assay (AOA) in rats expressed as no. of rats ovulating/No of rats treated at 10 mg; 2/6; format: functional
Rattus norvegicus [10] = species: Rattus norvegicus; experiment: Effect in the anti ovulatory assay (AOA) in rats expressed as no. of rats ovulating/No of rats treated at 1.0 mg; 9/18; format: functional
Rattus norvegicus [11] = species: Rattus norvegicus; experiment: Effect in the anti ovulatory assay (AOA) in rats expressed as no. of rats ovulating/No of rats treated at 2.5 mg; 0/6; format: functional
Rattus norvegicus [12] = species: Rattus norvegicus; experiment: Effect in the anti ovulatory assay (AOA) in rats expressed as no. of rats ovulating/No of rats treated at 50 mg; 4/7; format: functional
Rattus norvegicus [13] = species: Rattus norvegicus; experiment: Effect in the anti ovulatory assay (AOA) in rats expressed as no. of rats ovulating/No of rats treated at 1.0 mg; 2/2; format: functional
Rattus norvegicus [14] = species: Rattus norvegicus; experiment: Effect in the anti ovulatory assay (AOA) in rats expressed as no. of rats ovulating/No of rats treated at 2.5 mg; 4/8; format: functional
Rattus norvegicus [15] = species: Rattus norvegicus; experiment: Duration of action measured using castrated male rat assay to inhibit luteinizing hormone release.; fully active at 48 hr but not at 72 hr; format: functional
Rattus norvegicus [16] = species: Rattus norvegicus; experiment: Effect in the anti ovulatory assay (AOA) in rats expressed as no. of rats ovulating/No of rats treated at 1.0 mg; 8/8; format: functional

Compound: CC(=O)Nc1ccc(C[C@H](NC(=O)[C@H](CO)NC(=O)[C@@H](Cc2cccnc2)NC(=O)[C@@H](Cc2ccc(Cl)cc2)NC(=O)[C@H](Cc2ccc3ccccc3c2)NC(C)=O)C(=O)N[C@H](Cc2ccc(NC(C)=O)cc2)C(=O)N[C@@H](CC(C)C)C(=O)N[C@@H](CCCCNC(C)C)C(=O)N2CCC[C@H]2C(=O)N[C@H](C)N)cc1
- No. of rats ovulated (Rattus norvegicus [8]): 0
- No. of rats ovulated (Rattus norvegicus [9]): 2

Compound: CC(=O)N[C@H](Cc1ccc2ccccc2c1)C(=O)N[C@H](Cc1ccc(Cl)cc1)C(=O)N[C@H](Cc1cccnc1)C(=O)N[C@@H](CO)C(=O)N[C@@H](Cc1ccc(Nc2n[nH]c(N)n2)cc1)C(=O)N[C@H](Cc1ccc(Nc2n[nH]c(N)n2)cc1)C(=O)N[C@@H](CC(C)C)C(=O)N[C@@H](Cc1ccc(NC(C)C)cc1)C(=O)N1CCC[C@H]1C(=O)N[C@H](C)N
- No. of rats ovulated (Rattus norvegicus [12]): 4

Compound: CC(=O)N[C@H](Cc1ccc2ccccc2c1)C(=O)N[C@H](Cc1ccc(Cl)cc1)C(=O)N[C@H](Cc1cccnc1)C(=O)N[C@@H](CO)C(=O)N[C@@H](Cc1ccc(NC(=O)C2CCC(=O)N2)cc1)C(=O)N[C@H](Cc1ccc(NC(=O)C2CCC(=O)N2)cc1)C(=O)N[C@@H](CC(C)C)C(=O)N[C@@H](CCCCNC(C)C)C(=O)N1CCC[C@H]1C(=O)N[C@H](C)N (some centres not stated)
- No. of rats ovulated (Rattus norvegicus [13]): 2
- No. of rats ovulated (Rattus norvegicus [14]): 4

Further lines, with some results ahead:

- Duration of action [2]: 24 h
- Relative potency [3]: 0.23
Compound: CC(=O)N[C@H](Cc1ccc2ccccc2c1)C(=O)N[C@H](Cc1ccc(Cl)cc1)C(=O)N[C@H](Cc1cccnc1)C(=O)N[C@@H](CO)C(=O)N[C@@H](CCCCNc1n[nH]c(N)n1)C(=O)N[C@H](CCCCNc1n[nH]c(N)n1)C(=O)N[C@@H](CC(C)C)C(=O)N[C@@H](CCCCNC(C)C)C(=O)N1CCC[C@H]1C(=O)N[C@H](C)N
- No. of rats ovulated (Rattus norvegicus [1]): 1

- No. of rats ovulated [4]: 0
- Duration of action [5]: 72 h
- Relative potency [3]: 0.82
Compound: CC(=O)Nc1ccc(C[C@@H](NC(=O)[C@H](Cc2ccc(Nc3n[nH]c(N)n3)cc2)NC(=O)[C@H](CO)NC(=O)[C@@H](Cc2cccnc2)NC(=O)[C@@H](Cc2ccc(Cl)cc2)NC(=O)[C@@H](Cc2ccc3ccccc3c2)NC(C)=O)C(=O)N[C@@H](CC(C)C)C(=O)N[C@@H](CCCCNC(C)C)C(=O)N2CCC[C@H]2C(=O)N[C@H](C)N)cc1
- No. of rats ovulated (Rattus norvegicus [6]): 7

- No. of rats ovulated [4]: 0
- Duration of action [5]: 72 h
Compound: CCC(=O)Nc1ccc(C[C@H](NC(=O)[C@H](CO)NC(=O)[C@@H](Cc2cccnc2)NC(=O)[C@@H](Cc2ccc(Cl)cc2)NC(=O)[C@@H](Cc2ccc3ccccc3c2)NC(C)=O)C(=O)N[C@H](Cc2ccc(NC(=O)CC)cc2)C(=O)N[C@@H](CC(C)C)C(=O)N[C@@H](CCCCNC(C)C)C(=O)N2CCC[C@H]2C(=O)N[C@H](C)N)cc1
- No. of rats ovulated (Rattus norvegicus [7]): 4

- Duration of action [5]: 72 h
- Relative potency [3]: 0.52
Compound: CC(=O)N[C@H](Cc1ccc2ccccc2c1)C(=O)N[C@H](Cc1ccc(Cl)cc1)C(=O)N[C@H](Cc1cccnc1)C(=O)N[C@@H](CO)C(=O)N[C@@H](Cc1ccc(NC(=O)CCNc2n[nH]c(N)n2)cc1)C(=O)N[C@H](Cc1ccc(NC(=O)CCNc2n[nH]c(N)n2)cc1)C(=O)N[C@@H](CC(C)C)C(=O)N[C@@H](CCCCNC(C)C)C(=O)N1CCC[C@H]1C(=O)N[C@H](C)N
- No. of rats ovulated (Rattus norvegicus [10]): 9
- No. of rats ovulated (Rattus norvegicus [11]): 0

- No. of rats ovulated [4]: 0
Compound: CC(=O)Nc1ccc(C[C@H](NC(=O)[C@H](CO)NC(=O)[C@@H](Cc2cccnc2)NC(=O)[C@@H](Cc2ccc(Cl)cc2)NC(=O)[C@@H](Cc2ccc3ccccc3c2)NC(C)=O)C(=O)N[C@H](Cc2ccc(NC(C)=O)cc2)C(=O)N[C@@H](CC(C)C)C(=O)N[C@@H](CCCCNC(C)C)C(=O)N2CCC[C@H]2C(=O)N[C@@H](C)N)cc1
- Duration of action (Rattus norvegicus [15]): 48 h
- No. of rats ovulated (Rattus norvegicus [16]): 8
